The results in this text go back to the array DNA melting data of Ke et al. (doi:10.1101/2024.01.08.574731).

Data set [1] in a line: folding enthalpy; higher = less favourable; fluorescence melt of hairpins on a sequencing array, two-state fit. The following applies: sodium 0.088 M. In a few lines:
(§1)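 Hairpins were imaged by Cy3 fluorescence on a sequenced MiSeq flow cell with annealed Cy3 and quencher oligos, in 50 mM Na-HEPES pH 8.0, 25 mM NaCl, in 2.5 °C steps up to 60 °C. Bootstrapped two-state fits of normalised signals gave melting temperature and folding enthalpy. Four replicates were combined by inverse variance, and fitted temperatures were raised by 9.35 °C to match UV melts.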

Data set [2] can be described thus: melting temperature; fluorescence melt of hairpins on a sequencing array, two-state fit, raised by 9.35 °C to match UV melts. As to conditions: sodium 0.088 M. In outline:
as §1

Take GCCACGCGAAAGCGAAGC ((..(((....)))..)): in data set [1], the folding enthalpy is -11.2 kcal/mol. Besides, the Tm in data set [2] is 43.4 °C.
As for GCCTACGGAAACATAGGC (((((.(....).))))), the folding enthalpy in data set [1] is -28.9 kcal/mol. For the same sequence, in data set [2], the Tm turned out to be 40.3 °C.
With GTCTAGAAATAGAC (((((....))))), the folding enthalpy in data set [1] was -14.9 kcal/mol. Further, the Tm in data set [2] was 40.5 °C.
In the case of GTAGTCGAAAGACATTAC ((((((....)))..))), in data set [1], the folding enthalpy was -9.35 kcal/mol. The Tm in data set [2] stood at 23.5 °C.
On to CGTTCGGAAACGAATACG ((((((....)))..))), for which the folding enthalpy in data set [1] was -19.2 kcal/mol. Moreover, the Tm in data set [2] was 36.7 °C.
In the same order, the values of GACGGTGGAAACACCACC (..((((....))))..) are -11.1 kcal/mol and 35.2 °C.
Regarding GCTGAAGGAAACTTCAAC (.(((((....))))).), the folding enthalpy in data set [1] is -18 kcal/mol. In addition, in data set [2], the Tm was found to be 29.8 °C.
For GCCATGTCGAAAGACGGC (((..(((....)))))), in data set [1], the folding enthalpy is -20.1 kcal/mol. Moreover, the Tm in data set [2] is 51.5 °C.
As to GTTACTGGAAACAGCAAC (((.(((....))).))), the folding enthalpy in data set [1] is -28 kcal/mol. Also, the Tm in data set [2] is 36 °C.
Regarding GCGTTCCGAAAGGATCGC (((.(((....))).))), the folding enthalpy in data set [1] was -35.4 kcal/mol. For the same sequence, the Tm in data set [2] was 61.6 °C.
In the same order, the values of GATCAATACGTTGATC ((((((....)))))) are -37.9 kcal/mol and 48 °C.
For GTGTGTGGAAACGCACAC (((((.(....).))))) the same measures were -36.2 kcal/mol and 56.5 °C.
For GTCGGTGGAAACATCGGC (.((.((....)).)).) the same measures were -26.2 kcal/mol and 44.4 °C.
On to GGCCAAGAAATTGGCC ((((((....)))))), for which, in data set [1], the folding enthalpy was -40.1 kcal/mol. Moreover, the Tm in data set [2] turned out to be 64.4 °C.
For GATCGAACCGTCGATC ((((((....)))))) the same measures were -37 kcal/mol and 49.5 °C.
Turning to GCCCCACGAAAGTGGGC (((.(((....)))))), in data set [1], the folding enthalpy is -10.9 kcal/mol. Besides, the Tm in data set [2] amounted to 65.5 °C.
On to GTTGCCGAAAGGCGAAC ((((((....))).))), for which, in data set [1], the folding enthalpy was -13.8 kcal/mol. Besides, the Tm in data set [2] is 50.3 °C.
For GCCGAGCGAAAGCCCCGC ((.(.((....)).).)) the same measures were -12.1 kcal/mol and 32.2 °C.
For the sequence AACGTGAAAACGTT (((((....))))), the folding enthalpy in data set [1] was -19.2 kcal/mol. For the same sequence, the Tm in data set [2] came to 48 °C.
For the sequence GCCAGGCGAAAGCTAGGC (((..((....))..))), the folding enthalpy in data set [1] was -27.9 kcal/mol. Further, in data set [2], the Tm came to 61.3 °C.
With GATCGTTCGAACGATC ((((((....)))))), in data set [1], the folding enthalpy is -53.9 kcal/mol. Moreover, the Tm in data set [2] was determined as 56.6 °C.
For GATCCATATTTGGATC ((((((....)))))) the same measures were -36.9 kcal/mol and 53.6 °C.
GAAGGCGAAAGCCTCTTC ((((((....)))..))): the folding enthalpy in data set [1] is -21.5 kcal/mol. Further, the Tm in data set [2] came to 54.5 °C.
On to GATCTCCAAGAGATC ((((((...)))))), for which, in data set [1], the folding enthalpy was -30.2 kcal/mol. Further, the Tm in data set [2] came out at 49.8 °C.
In the case of GTGCTTGCGAAAGCACAC (((..(((....)))))), the folding enthalpy in data set [1] is -13.1 kcal/mol. Moreover, the Tm in data set [2] came out at 61.4 °C.
In the same order, the values of GGTATTGGAAACGATACC (((((.(....).))))) are -33.4 kcal/mol and 44.4 °C.
GGACACCGAAAGGTTCC (((.(((....)))))): the folding enthalpy in data set [1] was -25.6 kcal/mol. The Tm in data set [2] amounted to 48.6 °C.
For GCAGCGCGAAAGCAATGC (((..((....))..))) the same measures were -25.3 kcal/mol and 54.9 °C.
Take GCGGGGATCCGC ((((....)))): the folding enthalpy in data set [1] was -19.9 kcal/mol. In data set [2], the Tm was 68.9 °C.
On to GATCTGCGGTCAGATC ((((((....)))))), for which the folding enthalpy in data set [1] was -32.9 kcal/mol. Moreover, in data set [2], the Tm is 49.7 °C.
Consider GTCGAGTCGAAAGACGAC (((..(((....)))))), for which the folding enthalpy in data set [1] was -10.7 kcal/mol. The Tm in data set [2] was determined as 47 °C.
Take GCGGGACCCCGC ((((....)))): the folding enthalpy in data set [1] is -26 kcal/mol. In data set [2], the Tm came out at 67.8 °C.
For GATCGAGCAATCGATC ((((((....)))))) the same measures were -39.7 kcal/mol and 57.7 °C.
For GGGAATGAAAATTCCC ((((((....)))))) the same measures were -40.6 kcal/mol and 56 °C.
For GCTCGGCGAAAGCGGCGC ((.(.((....)).).)) the same measures were -15.8 kcal/mol and 54 °C.
Take GACTCGGCGAAAGCCGTC (((..(((....)))))): the folding enthalpy in data set [1] is -4.78 kcal/mol. The Tm in data set [2] was found to be 36.2 °C.
For the sequence GCTCTGCGAAAGCGAAGC (((..((....))..))), the folding enthalpy in data set [1] is -13.6 kcal/mol. Moreover, the Tm in data set [2] is 40.8 °C.
In the same order, the values of GAACGCGAAAGCGTTTC ((((((....))).))) are -10.7 kcal/mol and 57.7 °C.
